The record followed here is ChEMBL document CHEMBL5143611, “Antillatoxin-Stimulated Neurite Outgrowth Involves the Brain-Derived Neurotrophic Factor (BDNF) - Tropomyosin Related Kinase B (TrkB) Signaling Pathway” (J Nat Prod, 2022).

Test [1] is described as follows: Induction of aspartate release in Swiss Webster mouse immature cerebrocortical neuron assessed as increase in aspartate concentration at 100 nM incubated for 2 hrs by HPLC based fluorescence method. The class given is functional, Cerebral cortex neuron. The method in brief:
(§1)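 Cortical neurons at 5 DIV in 96-well plates. Medium saved and cells washed in Locke's buffer, pH 7.4. Exposure in that buffer for 2 h at 22 °C, then three washes and return to the saved medium for 22 h at 37 °C. Medium then collected, derivatized with o-phthaldialdehyde and analysed by HPLC with fluorescence detection.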

A short description of test [2]: Induction of aspartate release in Swiss Webster mouse immature cerebrocortical neuron assessed as increase in aspartate concentration at 30 nM incubated for 2 hrs by HPLC based fluorescence method. The class given is functional, Cerebral cortex neuron. The method in brief: as §1
Test [3] can be described thus: Induction of glutamate release in Swiss Webster mouse immature cerebrocortical neuron assessed as increase in glutamate release at 30 nM incubated for 2 hrs by HPLC based fluorescence method. It is filed as functional, Cerebral cortex neuron. The method in brief: as §1
A short description of test [4]: (§2) Induction of BDNF release in Swiss Webster mouse immature cerebrocortical neuron assessed as increase in BDNF release incubated for 4 days by sandwich ELISA method. Conditions: Cerebral cortex neuron, 96 h. The class given is functional, cell-based. The method in brief: (§3)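 In situ sandwich ELISA. Plates coated overnight at 4 °C with anti-BDNF capture antibody, then blocked. Immature cortical neurons plated directly in the wells with BDNF standards and treated from 3 h after plating; 50 mM KCl served as comparator. After 4 days cells were washed off with TBST, and bound BDNF was detected with a polyclonal antibody for 2 h at RT.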

For test [5], the system named is Cerebral cortex neuron. Described as §2. The class given is functional, cell-based. Conditions: time 4.0 day, DDE = dose-dependent effect. Put shortly: as §3
Test [6] concerns Cerebral cortex neuron. The experiment in a line: Induction of BDNF release in Swiss Webster mouse immature cerebrocortical neuron assessed as increase in BDNF release at 100 to 3000 nM incubated for 4 days by sandwich ELISA method. It is filed as functional, cell-based. Conditions: dose 100-3000 nM, time 4.0 day. The method in brief: as §3
The subject of test [7] is Cerebral cortex neuron. The experiment in a line: Induction of BDNF release in Swiss Webster mouse immature cerebrocortical neuron assessed as increase in BDNF synthesis at 30 nM incubated for 30 mins by western blot analysis. The class given is functional, cell-based. The method in brief:
(§4)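 DIV-1 cortical neurons in six-well plates exposed to 30 nM for 30 min at 37 °C. Where antagonists were used, 15 min preincubation. Exposure stopped on ice, cells washed in cold PBS and lysed 30 min at 4 °C. Protein measured by Bradford. Equal protein run on 10% SDS-PAGE, blotted to PVDF, probed with specific antibodies, ECL detection.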

Test [8] has as its system Cerebral cortex neuron. The experiment in a line: Induction of glutamate release in Swiss Webster mouse immature cerebrocortical neuron assessed as increase in glutamate release at 30 to 100 nM incubated for 2 hrs by HPLC based fluorescence method. Conditions: dose 30-100 nM. It is filed as functional, cell-based. The method in brief:
as §1

Test [9] in a line: Induction of glutamate release in Swiss Webster mouse immature cerebrocortical neuron assessed as increase in glutamate release at 100 nM incubated for 2 hrs by HPLC based fluorescence method. It is filed as functional, Cerebral cortex neuron. The method in brief: as §1
In test [10] the target is BDNF/NT-3 growth factors receptor (Homo sapiens) (UniProt Q16620). The experiment in a line: Activation of full length isoform of TrkB receptor (unknown origin) expressed in mouse cerebrocortical neuron assessed as increase in neurite length at 30 nM incubated for 24 hrs by DiI dye based microscopic analysis. The following applies: filed as activator. The class given is cell-based. The method in brief: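 E16 mouse cortical neurons plated at 0.5 × 10^6/well and lipofected 2 h after plating with 0.5 µg gene-of-interest plasmid or empty vector plus 0.25 µg GFP plasmid. 30 nM or vehicle added 3 h after transfection. Neurons imaged at DIV-2.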

In test [11] the target is BDNF/NT-3 growth factors receptor (Mus musculus) (UniProt P15209). The experiment in a line: Activation of TrkB receptor in Swiss Webster mouse immature cerebrocortical neuron assessed as phosphorylation of TrkB at Tyr516 residue at 30 nM incubated for 30 mins by western blot analysis. It is filed as cell-based. The following applies: filed as activator. Put shortly:
as §4

The target of test [12] is RAC-alpha serine/threonine-protein kinase (Mus musculus) (UniProt P31750). The experiment in a line: Activation of Akt signalling pathway in Swiss Webster mouse immature cerebrocortical neuron assessed as increase in AKT phosphorylation of Ser473 by measuring fold change at […] incubated for 24 hrs by western blot analysis. It is filed as cell-based. The following applies: filed as activator, dose lower 10.0 µM.

The target of test [13] is Serine/threonine-protein kinase mTOR (Mus musculus) (UniProt Q9JLN9). The experiment in a line: Activation of mTOR signalling pathway in Swiss Webster mouse immature cerebrocortical neuron assessed as increase in mTOR phosphorylation at Ser2448 at […] incubated for 3 hrs by western blot analysis. It is filed as cell-based. The following applies: filed as activator.

SMILES strings stand for the structures. pEC50: −log10 of the molar value. Active and inactive are the calls of the source. The rule behind the calls is not given here.

Sequence of BDNF/NT-3 growth factors receptor (Mus musculus) (P15209 whole entry): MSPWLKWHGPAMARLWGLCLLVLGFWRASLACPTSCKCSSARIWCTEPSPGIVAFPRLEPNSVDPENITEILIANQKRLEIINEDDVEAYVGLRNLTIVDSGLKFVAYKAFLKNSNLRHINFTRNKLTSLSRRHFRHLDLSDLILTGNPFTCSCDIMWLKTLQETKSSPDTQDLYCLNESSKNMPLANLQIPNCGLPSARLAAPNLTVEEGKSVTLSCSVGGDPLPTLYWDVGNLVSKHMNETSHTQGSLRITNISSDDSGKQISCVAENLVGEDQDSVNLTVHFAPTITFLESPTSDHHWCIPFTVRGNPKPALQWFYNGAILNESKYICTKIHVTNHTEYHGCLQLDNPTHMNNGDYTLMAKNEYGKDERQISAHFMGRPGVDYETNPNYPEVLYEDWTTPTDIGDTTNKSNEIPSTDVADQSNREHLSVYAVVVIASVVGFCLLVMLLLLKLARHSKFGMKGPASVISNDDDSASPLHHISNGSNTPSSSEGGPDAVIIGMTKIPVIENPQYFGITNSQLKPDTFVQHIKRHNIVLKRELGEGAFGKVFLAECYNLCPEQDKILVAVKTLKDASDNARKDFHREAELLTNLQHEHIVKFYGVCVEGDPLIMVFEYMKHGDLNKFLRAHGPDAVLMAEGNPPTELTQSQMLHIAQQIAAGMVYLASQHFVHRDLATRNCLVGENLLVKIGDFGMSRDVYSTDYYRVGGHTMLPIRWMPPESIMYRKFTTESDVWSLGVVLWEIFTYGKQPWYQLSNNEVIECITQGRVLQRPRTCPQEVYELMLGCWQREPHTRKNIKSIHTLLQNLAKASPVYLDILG
Sequence of BDNF/NT-3 growth factors receptor (Homo sapiens) (Q16620 32-822 limits assumed): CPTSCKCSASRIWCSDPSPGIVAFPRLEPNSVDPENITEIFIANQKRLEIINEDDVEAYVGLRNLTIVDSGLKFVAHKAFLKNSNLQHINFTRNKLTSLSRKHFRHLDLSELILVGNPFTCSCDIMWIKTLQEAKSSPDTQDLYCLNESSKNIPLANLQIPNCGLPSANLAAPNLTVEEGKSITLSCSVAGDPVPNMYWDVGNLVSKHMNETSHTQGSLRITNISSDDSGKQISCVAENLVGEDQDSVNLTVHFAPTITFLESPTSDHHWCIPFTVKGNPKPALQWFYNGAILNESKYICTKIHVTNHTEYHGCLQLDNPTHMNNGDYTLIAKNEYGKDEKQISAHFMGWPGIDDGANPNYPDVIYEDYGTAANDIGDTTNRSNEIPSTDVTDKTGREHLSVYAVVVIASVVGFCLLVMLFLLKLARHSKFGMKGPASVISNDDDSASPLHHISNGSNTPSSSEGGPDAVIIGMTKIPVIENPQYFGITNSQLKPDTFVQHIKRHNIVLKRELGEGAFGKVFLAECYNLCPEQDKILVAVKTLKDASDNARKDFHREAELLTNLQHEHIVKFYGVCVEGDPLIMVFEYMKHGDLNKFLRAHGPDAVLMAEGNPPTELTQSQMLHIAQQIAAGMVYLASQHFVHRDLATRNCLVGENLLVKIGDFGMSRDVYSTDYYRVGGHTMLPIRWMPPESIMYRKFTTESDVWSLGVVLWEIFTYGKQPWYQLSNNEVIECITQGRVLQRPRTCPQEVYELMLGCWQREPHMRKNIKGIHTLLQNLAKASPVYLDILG
Sequence of RAC-alpha serine/threonine-protein kinase (Mus musculus) (P31750 whole entry): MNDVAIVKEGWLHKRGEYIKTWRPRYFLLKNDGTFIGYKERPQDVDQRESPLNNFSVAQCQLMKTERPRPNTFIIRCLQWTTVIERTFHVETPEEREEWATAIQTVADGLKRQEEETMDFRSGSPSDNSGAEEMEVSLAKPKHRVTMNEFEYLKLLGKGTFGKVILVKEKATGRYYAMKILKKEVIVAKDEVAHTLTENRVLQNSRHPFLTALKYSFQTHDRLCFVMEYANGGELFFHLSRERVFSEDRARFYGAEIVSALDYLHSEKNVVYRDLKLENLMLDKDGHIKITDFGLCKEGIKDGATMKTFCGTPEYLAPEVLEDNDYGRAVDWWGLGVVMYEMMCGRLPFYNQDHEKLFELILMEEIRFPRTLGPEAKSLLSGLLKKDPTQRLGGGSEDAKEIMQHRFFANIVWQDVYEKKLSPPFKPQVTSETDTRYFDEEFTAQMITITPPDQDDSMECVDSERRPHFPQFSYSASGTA

Usually pEC50 stands for the negative decadic logarithm of the EC50, by convention in mol/L. `C=C1CC(=O)N[C@@H](C)C(=O)N(C)[C@@H](C(C)C)C(=O)NCC(=O)O[C@@H](/C(C)=C/C(C)=C/C(C)(C)C)[C@@H]1C` [ANTILLATOXIN]: the Activity was 1.73 µM in test [1]; 1.81 µM in test [2]; 2.32 µM in test [3]; “Dde” in test [5]; 2.07 µM in test [9]. In addition, the pEC50 in test [4] is 6.35. In addition, the result in test [6], in test [7], in test [8], in [10] and in [11] was Active. The fold change (FC) in test [12] worked out at 3; in test [13], 2.
